Experimental data reported in PMC3525873 (British Journal of Pharmacology, 2012).

Experiments:
[1] = test system: NFAT; experiment: GFP-NFAT translocation in RBL-2H3 cells; assay type: cell-based; conditions: 10 μM, thapsigargin 1 μM then 2 mM Ca2+ re-addition
Outline: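 RBL-2H3 cells electroporated with GFP-NFAT (20 μg DNA, 300 V, 275 μF) 12–18 h beforehand, on coverslips. In nominally Ca2+-free buffer, stores depleted with 1 μM thapsigargin for 5 min, then 2 mM CaCl2 added. Test compound at 10 μM in all buffers. Basal taken before depletion. Cells fixed in paraformaldehyde with DAPI-stained nuclei. Nuclear/cytosolic GFP intensity ratio measured; ≥18 cells per condition.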

[2] = target: T1, TRPC5 (Homo sapiens, UniProt Q9UL62); experiment: Fura-2 Ca2+ entry in HEK293 cells overexpressing YFP-TRPC5; assay type: cell-based
T1 sequence (Q9UL62 1-973): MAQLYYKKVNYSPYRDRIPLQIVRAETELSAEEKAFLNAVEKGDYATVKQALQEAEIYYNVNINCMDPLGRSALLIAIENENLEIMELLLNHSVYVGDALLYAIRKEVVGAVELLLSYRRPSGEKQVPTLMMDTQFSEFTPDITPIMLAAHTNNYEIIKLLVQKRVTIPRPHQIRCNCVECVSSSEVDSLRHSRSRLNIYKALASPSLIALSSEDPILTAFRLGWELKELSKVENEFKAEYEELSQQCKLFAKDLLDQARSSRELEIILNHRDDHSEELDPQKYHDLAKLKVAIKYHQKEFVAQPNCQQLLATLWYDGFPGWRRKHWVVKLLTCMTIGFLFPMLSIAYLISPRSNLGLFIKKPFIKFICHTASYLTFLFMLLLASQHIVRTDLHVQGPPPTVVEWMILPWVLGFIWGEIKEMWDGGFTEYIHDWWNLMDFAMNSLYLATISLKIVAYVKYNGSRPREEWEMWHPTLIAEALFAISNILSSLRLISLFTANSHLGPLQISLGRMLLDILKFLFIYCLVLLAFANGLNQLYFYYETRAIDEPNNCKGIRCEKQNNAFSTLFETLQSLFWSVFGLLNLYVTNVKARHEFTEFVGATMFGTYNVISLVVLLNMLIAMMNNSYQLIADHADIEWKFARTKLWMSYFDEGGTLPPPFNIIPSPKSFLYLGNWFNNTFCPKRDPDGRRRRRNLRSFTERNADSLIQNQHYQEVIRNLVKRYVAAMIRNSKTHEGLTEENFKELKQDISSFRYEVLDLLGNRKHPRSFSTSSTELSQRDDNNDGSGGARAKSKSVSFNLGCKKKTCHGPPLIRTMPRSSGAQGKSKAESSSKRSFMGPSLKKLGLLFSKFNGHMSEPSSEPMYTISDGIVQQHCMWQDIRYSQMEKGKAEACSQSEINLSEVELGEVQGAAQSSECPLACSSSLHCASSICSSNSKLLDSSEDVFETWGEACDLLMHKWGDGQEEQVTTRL

[3] = target: STIM1/Orai1-mediated SOCE (Rattus norvegicus, UniProt Q5M848); experiment: Fura-2 Ca2+ re-addition, thapsigargin-depleted native RBL-2H3 cells; assay type: cell-based
STIM1/Orai1-mediated SOCE, sequence (Q5M848 whole entry, the tested form may be a part): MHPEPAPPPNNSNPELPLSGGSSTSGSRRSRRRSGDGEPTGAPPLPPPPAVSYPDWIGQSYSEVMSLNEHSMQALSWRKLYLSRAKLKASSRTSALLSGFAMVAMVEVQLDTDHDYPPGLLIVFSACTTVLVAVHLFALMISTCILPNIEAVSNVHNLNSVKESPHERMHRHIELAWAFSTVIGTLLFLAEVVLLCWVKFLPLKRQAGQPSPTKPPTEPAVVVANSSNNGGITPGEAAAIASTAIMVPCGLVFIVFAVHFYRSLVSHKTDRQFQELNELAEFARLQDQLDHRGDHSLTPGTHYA
Outline: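 Native RBL-2H3 cells were loaded with 2 μM Fura-2-AM for 45 min and perfused in Ca2+-free extracellular solution at room temperature. Stores depleted with 1 μM thapsigargin for 5 min. Test compound present ≥5 min before and throughout. Ca2+ entry evoked by 2 mM Ca2+ re-addition; 340/380 nm ratio read (510 nm emission). Inhibition expressed as % of control peak entry. IC50 by 4-parameter logistic fit; 3–5 experiments, 29–80 cells.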

[4] = target: T2, TRPC6 (Mus musculus, UniProt Q61143); experiment: Fura-2 Ca2+ entry in HEK293 cells overexpressing GFP-TRPC6; assay type: cell-based, murine
T2 sequence (Q61143 1-930): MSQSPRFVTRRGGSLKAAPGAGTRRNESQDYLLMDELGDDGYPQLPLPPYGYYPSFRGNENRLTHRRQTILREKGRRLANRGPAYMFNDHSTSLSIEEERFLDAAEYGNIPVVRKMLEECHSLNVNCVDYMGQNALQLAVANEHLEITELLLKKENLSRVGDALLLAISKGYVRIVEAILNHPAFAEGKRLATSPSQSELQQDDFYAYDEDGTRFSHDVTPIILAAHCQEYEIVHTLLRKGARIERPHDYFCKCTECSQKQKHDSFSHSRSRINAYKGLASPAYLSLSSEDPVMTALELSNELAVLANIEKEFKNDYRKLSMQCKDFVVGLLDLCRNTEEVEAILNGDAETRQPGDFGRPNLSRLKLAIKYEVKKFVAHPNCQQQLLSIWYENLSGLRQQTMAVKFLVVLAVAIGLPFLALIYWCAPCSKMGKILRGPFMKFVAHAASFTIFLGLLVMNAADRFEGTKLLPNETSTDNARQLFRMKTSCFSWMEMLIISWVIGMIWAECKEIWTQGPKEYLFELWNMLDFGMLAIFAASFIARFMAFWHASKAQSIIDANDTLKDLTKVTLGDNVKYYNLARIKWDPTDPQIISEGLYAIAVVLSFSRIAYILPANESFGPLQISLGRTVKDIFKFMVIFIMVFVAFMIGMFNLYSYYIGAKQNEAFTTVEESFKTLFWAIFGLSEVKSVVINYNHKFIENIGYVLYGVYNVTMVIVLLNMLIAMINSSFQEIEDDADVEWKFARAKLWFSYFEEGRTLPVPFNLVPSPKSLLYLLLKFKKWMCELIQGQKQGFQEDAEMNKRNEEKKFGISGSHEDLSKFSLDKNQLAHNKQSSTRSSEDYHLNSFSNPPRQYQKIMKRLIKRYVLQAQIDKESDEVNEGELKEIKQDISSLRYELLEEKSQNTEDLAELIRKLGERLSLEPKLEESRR

[5] = target: CRAC currents in native RBL-2H3 cells (Rattus norvegicus, UniProt Q5M848); experiment: Patch-clamp of CRAC currents in native RBL-2H3 cells; assay type: cell-based
CRAC currents in native RBL-2H3 cells, sequence (Q5M848 whole entry): as the sequence (Q5M848 whole entry, the tested form may be a part) above
Outline: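 Whole-cell recording of native RBL-2H3 cells at room temperature. Stores depleted passively by 20 mM EGTA in the Cs-methanesulphonate pipette solution (pH 7.2). Bath contained 20 mM CaCl2 (pH 7.4). Ramps from −90 to +90 mV over 1 s, holding +30 mV. Test compound at 3 μM, pre-incubated or applied acutely. Net current (minus basal) read at −85 mV 300 s after break-in; n ≥ 6 cells.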

How did the “Effect on NFAT translocation” value [1] turn out when `O=C(Nc1ccc(-n2nc(C(F)(F)F)cc2C(F)(F)F)cc1)c1ccncc1F` [Pyr6, N-(4-(3,5-bis(trifluoromethyl)-1H-pyrazole-1-yl)phenyl)-3-fluoroisonicotinamide] was run?
Its value is “clearly inhibited NFAT translocation”.

What about the IC50 [2] of the same molecule?
Its IC50 is greater than 10 µM.

And the “Higher potency in SOCE model than in TRPC3-ROCE model, orders of magnitude” value ([3]; RBL-2H3 SOCE vs TRPC3 ROCE)?
Its value is 1.58 OM.

What about the “Higher potency in SOCE model than in TRPC3-ROCE model” value ([3]; ratio of IC50 values, RBL-2H3 SOCE vs TRPC3 ROCE) of the same molecule?
Its value is 37 fold.

What about the IC50 [4] of the same molecule?
The IC50 was greater than 10 µM.

And the “Effect on CRAC Ca2+ entry-mediating conductance” value ([5]; 3 μM pre-incubation)?
Its value is “completely inhibiting CRAC currents”.

How did the “Effect on NFAT translocation” value [1] turn out when `Cc1ccc(S(=O)(=O)Nc2ccc(-n3nc(C(F)(F)F)cc3C(F)(F)F)cc2)cc1` [Pyr10, N-(4-(3,5-bis(trifluoromethyl)-1H-pyrazole-1-yl)phenyl)-4-methylbenzenesulfonamide] was run?
The value was “failed to suppress NFAT activation significantly”.

And the IC50 [2]?
The IC50 was greater than 10 µM.

And the “Reduction of Ca2+ entry (Orai-mediated)” value ([3]; 3 μM)?
The value was 30%.

What about the IC50 [4] of the same molecule?
Its IC50 is greater than 10 µM.

What about the inhibition at 3 µM ([5]; RBL-2H3, read-out: Inhibition of CRAC currents) of the same molecule?
The inhibition at 3 µM was roughly 50%.
